Broadly, the Ki is a dissociation constant, usually derived from enzyme kinetics or from competition with a known ligand.

Experimental findings from ChEMBL document CHEMBL1129322, “Discovery and optimization of a novel class of orally active nonpeptidic endothelin-A receptor antagonists” (J Med Chem, 1996) are described below.

SMILES strings stand for the structures.

The target in one assay is T1, Endothelin-1 receptor (Homo sapiens, UniProt P25101).
T1 sequence (P25101 whole entry): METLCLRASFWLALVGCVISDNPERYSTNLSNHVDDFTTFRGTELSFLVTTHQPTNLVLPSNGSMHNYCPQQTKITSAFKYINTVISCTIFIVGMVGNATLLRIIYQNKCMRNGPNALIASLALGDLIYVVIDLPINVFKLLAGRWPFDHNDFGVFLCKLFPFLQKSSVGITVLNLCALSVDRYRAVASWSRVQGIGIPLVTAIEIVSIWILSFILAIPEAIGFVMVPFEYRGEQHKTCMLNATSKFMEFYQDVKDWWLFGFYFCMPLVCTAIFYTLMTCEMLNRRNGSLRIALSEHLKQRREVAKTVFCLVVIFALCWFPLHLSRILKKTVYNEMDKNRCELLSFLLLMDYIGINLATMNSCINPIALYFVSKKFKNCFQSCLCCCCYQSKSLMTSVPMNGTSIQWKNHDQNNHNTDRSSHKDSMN
The experiment in a line: Binding affinity towards human Endothelin A receptor by measuring its ability to displace [125I]ET1 from CHO cells. Format: cell-based.

A further assay is filed under the species Oryctolagus cuniculus. The experiment in a line: Functional vascular ET-1 antagonism was determined in rabbit aorta rings with intact endothelium. The following applies: read-out: pA2 (converted).
Assay [1] deals with Rattus norvegicus. The experiment in a line: Ability to protect rats from ET-1 induced sudden death in rats after peroral administration. Format: functional. In short, it runs like this:
(§1)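 Male Sprague-Dawley rats (280-320 g) were pretreated orally with antagonist 4 h before a tail-vein injection of ET-1 (6 nmol/kg), which causes severe ECG disturbances and lethality within minutes. Oral doses were 10, 30 or 100 mg/kg. Lethality was scored as deaths/n, and ED100 was taken as the dose giving complete protection.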

Assay [2] deals with T2, Endothelin receptor (Rattus norvegicus) (UniProt P26684+P21451). The experiment in a line: In vivo prevention of ET-1-induced sudden death in 5 rats by pretreatment with endothelin receptor antagonist at a dose of 100 mg/kg p.o.; 0/5. The arrangement: dose 100 mg/kg. The class given is functional, organism-based. In short, it runs like this: as §1
T2 sequence (P21451 whole entry, looked up): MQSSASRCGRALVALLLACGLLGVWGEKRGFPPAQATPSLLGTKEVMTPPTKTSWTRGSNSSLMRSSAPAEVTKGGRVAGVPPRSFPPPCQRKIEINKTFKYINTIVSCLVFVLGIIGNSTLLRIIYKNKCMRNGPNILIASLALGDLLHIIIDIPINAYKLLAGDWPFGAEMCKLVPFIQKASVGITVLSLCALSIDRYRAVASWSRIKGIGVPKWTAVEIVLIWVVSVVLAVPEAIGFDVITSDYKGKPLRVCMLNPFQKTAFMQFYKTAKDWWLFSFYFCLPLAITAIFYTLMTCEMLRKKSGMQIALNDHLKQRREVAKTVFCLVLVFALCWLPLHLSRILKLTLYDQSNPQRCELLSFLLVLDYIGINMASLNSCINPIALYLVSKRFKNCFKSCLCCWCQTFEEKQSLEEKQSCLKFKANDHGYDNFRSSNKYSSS
T2 sequence (P26684 whole entry, looked up): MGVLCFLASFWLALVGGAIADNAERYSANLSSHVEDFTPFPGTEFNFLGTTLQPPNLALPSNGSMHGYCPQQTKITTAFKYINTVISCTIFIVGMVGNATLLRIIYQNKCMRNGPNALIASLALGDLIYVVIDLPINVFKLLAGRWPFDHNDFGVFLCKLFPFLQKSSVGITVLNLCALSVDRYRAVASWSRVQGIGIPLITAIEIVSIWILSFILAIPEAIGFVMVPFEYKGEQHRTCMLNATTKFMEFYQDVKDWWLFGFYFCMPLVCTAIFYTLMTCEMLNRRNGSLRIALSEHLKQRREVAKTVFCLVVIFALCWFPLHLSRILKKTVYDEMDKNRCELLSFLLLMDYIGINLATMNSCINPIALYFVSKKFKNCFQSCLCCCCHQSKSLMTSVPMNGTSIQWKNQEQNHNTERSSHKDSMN
Assay [3] deals with T2, Endothelin receptor (Rattus norvegicus). As to the kind of experiment: In vivo prevention of ET-1-induced sudden death in 6 rats by pretreatment with endothelin receptor antagonist at a dose of 10 mg/kg p.o.; 6/6. Format: functional, organism-based. Also on record: dose 10 mg/kg. An outline of the steps: as §1
Assay [4] shares this target. As to the kind of experiment: In vivo prevention of ET-1-induced sudden death in 6 rats by pretreatment with endothelin receptor antagonist at a dose of 30 mg/kg p.o.; 2/6. The arrangement: dose 30 mg/kg. Format: functional, organism-based. In short, it runs like this:
as §1

Assay [5] has the same target. The experiment in a line: In vivo prevention of ET-1-induced sudden death in 6 rats by pretreatment with endothelin receptor antagonist at a dose of 30 mg/kg p.o. Format: functional, organism-based. The arrangement: dose 30 mg/kg. In short, it runs like this:
as §1

Assay [6] addresses T3, Endothelin receptor type B (Homo sapiens, UniProt P24530).
T3 sequence (P24530 whole entry): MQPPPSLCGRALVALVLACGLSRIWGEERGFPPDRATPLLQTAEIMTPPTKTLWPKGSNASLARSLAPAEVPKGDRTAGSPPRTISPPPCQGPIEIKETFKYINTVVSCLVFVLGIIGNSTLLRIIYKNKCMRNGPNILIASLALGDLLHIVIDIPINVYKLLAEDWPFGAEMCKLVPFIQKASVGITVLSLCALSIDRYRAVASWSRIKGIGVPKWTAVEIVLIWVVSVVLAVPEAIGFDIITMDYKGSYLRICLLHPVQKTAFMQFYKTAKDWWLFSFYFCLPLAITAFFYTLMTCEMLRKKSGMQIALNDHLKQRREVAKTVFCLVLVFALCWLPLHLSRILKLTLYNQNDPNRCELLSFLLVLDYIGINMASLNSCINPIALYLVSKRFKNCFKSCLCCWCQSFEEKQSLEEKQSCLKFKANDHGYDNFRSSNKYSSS
As to the kind of experiment: (§2) Binding affinity towards human Endothelin B receptor by measuring its ability to displace [125I]ET-3 from CHO cells. Format: cell-based. An outline of the steps: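 Membranes ([…]) from stably transfected CHO cells expressing human ET_A or ET_B receptors, or guinea pig cerebellum (ET_B), incubated with 25 pmol/L [125I]ET-1 or [125I]ET-3 with or without drugs; nonspecific binding defined with […] ET-1.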

Assay [7] has as its system Rattus norvegicus. As to the kind of experiment: Ability to protect rats from ET-1 induced sudden death in after peroral administration. The class given is functional. In short, it runs like this: as §1
Assay [8] has as its target T2, Endothelin receptor (Rattus norvegicus). The experiment in a line: In vivo prevention of ET-1-induced sudden death in 9 rats by pretreatment with endothelin receptor antagonist at a dose of 30 mg/kg p.o.; 9/9. Format: functional, organism-based. The arrangement: dose 30 mg/kg. An outline of the steps: as §1
Assay [9] addresses T3, Endothelin receptor type B. Described as §2. Format: cell-based. The source holds these as a separate data set.
For assay [10], the system named is Rattus norvegicus. The experiment in a line: Ability to protect rats from ET-1 induced sudden death in rats after intravenous administration. The class given is functional. In short, it runs like this:
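Male Sprague-Dawley rats (280-320 g) received antagonist intravenously and were then challenged with ET-1 (6 nmol/kg) injected into a tail vein, a dose that causes lethality within minutes. ED100 was the intravenous dose giving complete protection from sudden death.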

Assay [11] has as its target T2, Endothelin receptor (Rattus norvegicus). As to the kind of experiment: In vivo prevention of ET-1-induced sudden death in 5 rats by pretreatment with endothelin receptor antagonist at a dose of 10 mg/kg p.o.; 5/5. Format: functional, organism-based. The arrangement: dose 10 mg/kg. An outline of the steps:
as §1

Assay [12] shares this target. As to the kind of experiment: In vivo prevention of ET-1-induced sudden death in 6 rats by pretreatment with endothelin receptor antagonist at a dose of 30 mg/kg p.o.; 0/6. The class given is functional, organism-based. The arrangement: dose 30 mg/kg. An outline of the steps:
as §1

Turning to `COc1cc(OC)nc(OC(C(=O)O)C(OC)(c2ccc(C)cc2)c2ccc(C)cc2)n1` (stereo unspecified), affinity at Endothelin-1 receptor was put at a Ki of 200 nM. `CCc1cc(C)nc(OC(C(=O)O)C(OC)(c2ccccc2)c2ccccc2)n1` (stereo unspecified) yielded a Ki on Endothelin-1 receptor of 0.7 nM. The molecule `COC(c1ccccc1)(c1ccccc1)C(Oc1nc(C)cc(C)n1)C(=O)O` (stereo unspecified) had a Ki on Endothelin-1 receptor of 1 nM. As to `COc1cccc(C(OC)(c2cccc(OC)c2)C(Oc2nc(OC)cc(OC)n2)C(=O)O)c1` (stereo unspecified), the affinity at Endothelin-1 receptor, expressed as Ki, was 22 nM.

`COc1nc(OC(C(=O)O)C(OC)(c2ccccc2)c2ccccc2)nc2c1CCO2` (stereo unspecified) returned a Ki on Endothelin-1 receptor of 0.9 nM. The Kb in the assay listed under Oryctolagus cuniculus is 0.933 nM. The molecule further returned an ED100 with Rattus norvegicus [1] of 100 mg/kg. The Lethality in assay [2] came to 0; in assay [3] it was 6; in [4] it was 2. `COc1cc(OC)nc(OC(C(=O)O)C(OC)(c2cccc(F)c2)c2cccc(F)c2)n1` (stereo unspecified): the Ki at Endothelin-1 receptor was 11 nM. Turning to `COc1cccc(Oc2c(NS(=O)(=O)c3ccc(C(C)(C)C)cc3)ncnc2OCCO)c1`, the Kb in the assay listed under Oryctolagus cuniculus was more than 1000 nM. In the assay with Rattus norvegicus [1], this molecule had an ED100 of more than 100 mg/kg. The molecule `COc1cc(OC)nc(OC(C(=O)O)C(OC)(c2cccc(C)c2)c2cccc(C)c2)n1` (stereo unspecified) came in with a Ki on Endothelin-1 receptor of 24 nM. The same measure, in the same setting: under `COc1cc(C)nc(OC(C(=O)O)C(OC)(c2ccccc2)c2ccccc2)n1` (stereo unspecified) stands 0.12 nM. For `Cc1noc(NS(=O)(=O)c2cccc3c(N(C)C)cccc23)c1C` [BMS-182874], the Kb in the assay filed under Oryctolagus cuniculus was 81.3 nM. Besides, in the assay on Rattus norvegicus [1] (po), the ED100 was more than 100 mg/kg. Also, the Lethality in assay [5] stood at 6.

Consider `COC(=O)C(Oc1nc(OC)cc(OC)n1)C(C)(Oc1ccc(C(C)C)cc1)c1ccccc1` (stereo unspecified), for which the Ki was determined as 3000 nM in assay [6] and 250 nM on Endothelin-1 receptor. With `COc1nc(OC(C(=O)O)C(OC)(c2ccccc2)c2ccccc2)nc2c1CCC2` (stereo unspecified), the inhibition constant (Ki) on Endothelin-1 receptor was determined as 0.4 nM. Also, the Kb in the assay listed under Oryctolagus cuniculus is 0.575 nM. This molecule also yielded an ED100 with Rattus norvegicus [7] of 100 mg/kg. For the same molecule, the Lethality was determined as 0 in assay [2] and 9 in assay [8]. `CCOc1cc(OCC)nc(OC(C(=O)O)C(OC)(c2ccccc2)c2ccccc2)n1` (stereo unspecified) registered a Ki on Endothelin-1 receptor of 174 nM. Take `CCc1cc(CC)nc(OC(C(=O)O)C(OC)(c2ccccc2)c2ccccc2)n1` (stereo unspecified): on Endothelin-1 receptor, the Ki came out at 1 nM.

`COc1cc(OC)nc(OC(C(=O)O)C(O)(c2ccccc2)c2ccccc2)n1` (stereo unspecified) displayed a Ki on Endothelin-1 receptor of 130 nM. As for `CCCOc1ccc2c(c1)[C@@H](c1ccc(OC)cc1OCC(=O)O)[C@H](C(=O)O)[C@H]2c1ccc2c(c1)OCO2` [SB-209670], in the assay listed under Oryctolagus cuniculus, the Kb was 0.158 nM. Moreover, the ED100 in the assay on Rattus norvegicus [1] came to 100 mg/kg. In the case of `COC(=O)C(Oc1nc(OC)cc(OC)n1)C(C)(Oc1ccc(SC)cc1)c1ccccc1` (stereo unspecified), the results for the inhibition constant Ki (in assay [6]; on Endothelin-1 receptor) were 4700 nM and 160 nM, respectively. For the molecule `COc1cc(OC)nc(OC(C(=O)O)C(OC)(c2ccccc2F)c2ccccc2F)n1` (stereo unspecified), the Ki at Endothelin-1 receptor was 150 nM.

For `COc1cc(OC)nc(OC(C(=O)O)C(OCCC(C)(C)C)(c2ccccc2)c2ccccc2)n1` (stereo unspecified), the inhibitory constant (Ki) at Endothelin-1 receptor was determined as 340 nM.

For the molecule `COc1cc(OC)nc(OC(C(=O)O)C(OC)(c2ccccc2)c2ccccc2)n1` (stereo unspecified), the inhibitory constant (Ki) in assay [9] was 371 nM. For the same molecule, the Kb in the assay listed under Oryctolagus cuniculus was 45.7 nM. The figures for the ED100 with Rattus norvegicus [10] and in the assay on Rattus norvegicus [1] were 10 mg/kg and 30 mg/kg, respectively. The Lethality stood at 5 in assay [11] and 0 in [12].

As to `COc1cc(OC)nc(OC(C(=O)O)C(OC)(c2ccc(Cl)cc2)c2ccc(Cl)cc2)n1` (stereo unspecified), the inhibition constant (Ki) at Endothelin-1 receptor worked out at 245 nM.
